Measurements as given in PMC3290340 (Pigment cell & melanoma research, 2012).
One block for each compound: values may come before it.

What was measured:
recombinant SPHK1 = recombinant SPHK1 (Homo sapiens, UniProt Q9NYA1); assay: In vitro SphK activity assay with recombinant SPHK1; assay type: biochemical; settings: recombinant protein, Fig. 2B
recombinant SPHK2 = biological target: T1, recombinant SPHK2 (Homo sapiens, UniProt Q9NRA0); assay: In vitro SphK activity assay with recombinant SPHK2; assay type: biochemical; settings: Fig. 2B
T1 sequence (Q9NRA0 1-654): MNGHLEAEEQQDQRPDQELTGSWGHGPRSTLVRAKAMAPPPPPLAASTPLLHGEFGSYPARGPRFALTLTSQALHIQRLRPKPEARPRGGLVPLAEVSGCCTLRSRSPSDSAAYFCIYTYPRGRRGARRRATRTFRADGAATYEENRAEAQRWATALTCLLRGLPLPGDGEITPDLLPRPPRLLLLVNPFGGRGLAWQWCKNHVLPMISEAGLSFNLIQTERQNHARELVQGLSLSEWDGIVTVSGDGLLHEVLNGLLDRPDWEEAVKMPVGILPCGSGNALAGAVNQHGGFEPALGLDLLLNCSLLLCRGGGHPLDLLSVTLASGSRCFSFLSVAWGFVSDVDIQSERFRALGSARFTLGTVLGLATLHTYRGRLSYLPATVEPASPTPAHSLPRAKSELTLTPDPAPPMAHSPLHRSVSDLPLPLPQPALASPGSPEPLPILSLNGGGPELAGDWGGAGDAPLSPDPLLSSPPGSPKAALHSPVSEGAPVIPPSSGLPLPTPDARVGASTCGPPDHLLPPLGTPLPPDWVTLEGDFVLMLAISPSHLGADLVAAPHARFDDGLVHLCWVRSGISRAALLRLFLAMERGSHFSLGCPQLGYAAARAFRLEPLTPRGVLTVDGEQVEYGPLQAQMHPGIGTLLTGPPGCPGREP

UACC 903 cells [1] = assay: Cellular S-1-P and ceramide content by LC-MS-MS, UACC 903; assay type: cell-based, human; settings: UACC 903, 2.5 and 5.0 μM, 48 hours
How it was run: (§1)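 UACC 903 or 1205 Lu cells (2.0×10^6, triplicate dishes) in DMEM/10% FBS; after 24 h, PBS-washed and treated 48 h with 2.5 or 5.0 μM test compound or DMSO. Floating cells pelleted at 500 x g, 5 min, 4 °C, PBS-washed and pooled with scraped adherent cells. Extracts assayed by LC-MS-MS for sphingosine, S-1-P and ceramides.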

[2] = test system: UACC 903 xenografted melanoma tumors; assay: Xenografted UACC 903 melanoma tumor growth; assay type: in vivo, nude mice; settings: UACC 903 xenograft, 100 mg/kg i.p. Mon/Wed/Fri, day 22
How it was run: (§2)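 Female nude mice, 4-6 weeks old, injected s.c. above both rib cages with 5×10^6 UACC 903 or 2.5×10^6 1205 Lu cells in 0.2 ml DMEM/10% FBS. On day 6, randomized (n=5, 10 tumors per group). Dosed i.p. at 100 mg/kg in 50 μl DMSO (or DMSO alone) Mon/Wed/Fri for 3 weeks. Tumor dimensions by calipers; body weight monitored.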

[3] = Body weight during i.p. treatment; assay type: in vivo, nude mice; settings: 100 mg/kg
A375M melanoma cells = assay: MTS cell viability, A375M; assay type: cell-based, human; settings: value of the text (Fig. 3A, 72 hours)
How it was run: (§3)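 5×10^3 cells/well in DMEM/10% FBS, pre-grown 36 h (melanoma lines) or 72 h (FF2441 fibroblasts, FOM melanocytes). Then exposed to test compound (0.5–100 μM) or DMSO for 24, 48 or 72 h. Viability by MTS relative to vehicle-treated cells; IC50 fitted per line. Melanoma values also averaged across the six melanoma lines.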

UACC 903 melanoma cells = assay: MTS cell viability, UACC 903; assay type: cell-based, human
How it was run: as §3

1205 Lu melanoma cells = assay: MTS cell viability, 1205 Lu; assay type: cell-based, human; settings: value of the text (Fig. 3A, 72 hours)
How it was run: as §3

melanoma cells = assay: MTS cell viability, average/range over the melanoma cell lines; assay type: cell-based, human
How it was run: as §3

1205 Lu cells [4] = assay: Cellular S-1-P and ceramide content by LC-MS-MS, 1205 Lu; assay type: cell-based, human; settings: 48 hours
How it was run: as §1

[5] = test system: 1205 Lu xenografted melanoma tumors; assay: Xenografted 1205 Lu melanoma tumor growth; assay type: in vivo, nude mice; settings: 1205 Lu xenograft, 100 mg/kg i.p. Mon/Wed/Fri, day 21
How it was run: as §2

UACC 903 cells [6] = assay: Cell cycle analysis; assay type: cell-based, human; settings: 72 h
How it was run: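 1.5×10^6 UACC 903 cells grown in 100-mm dishes, then treated 72 h with 1, 2.5 or 5.0 μM test compound or DMSO. Floating plus adherent cells collected by trypsinization and stained 30 min at 4 °C (propidium iodide 100 μg/ml, RNase A 20 μg/ml, Triton X-100 3 μg/mL in 0.1% sodium citrate). Phase distribution by FACScan.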

[7] = test system: CYCLIN D1 in UACC 903 cells; assay: Western blot of CYCLIN D1; assay type: cell-based, human; settings: 72 h; for Decrease in CYCLIN D1 expression: compared to DMSO
How it was run: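 UACC 903 cells treated 72 h with test compound or DMSO and lysed in HEPES pH 7.5 buffer with protease/phosphatase inhibitors. Lysates cleared at 10,000 x g, 10 min, 4 °C; 30 μg protein per lane. Blotted to PVDF and detected by ECL. Band intensity densitometry given as percent change versus DMSO-treated cells.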

A375M cells = assay: Caspase-3/7 activity; assay type: cell-based, human; settings: 72 hours, tested 1, 2.5, 5.0 μM
How it was run: (§4)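 UACC 903, A375M or 1205 Lu cells (5×10^3/well, 96-well) exposed 72 h to test compound or DMSO. Caspase-3/7 substrate Z-DEVD-R110 (Apo-ONE kit) added 4 h before the end of treatment. Read-out is fold increase in caspase-3/7 activity over DMSO-treated cells. At least 3 independent experiments, SEM.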

UACC 903 cells [8] = assay: Caspase-3/7 activity; assay type: cell-based, human; settings: UACC 903, 72 hours, tested 1, 2.5, 5.0 μM
How it was run: as §4

1205 Lu cells [9] = assay: Caspase-3/7 activity; assay type: cell-based, human; settings: 72 hours, tested 1, 2.5, 5.0 μM
How it was run: as §4

[10] = UACC 903, 2.5 μM, compared to DMSO

Sequence of recombinant SPHK1 (Q9NYA1 whole entry): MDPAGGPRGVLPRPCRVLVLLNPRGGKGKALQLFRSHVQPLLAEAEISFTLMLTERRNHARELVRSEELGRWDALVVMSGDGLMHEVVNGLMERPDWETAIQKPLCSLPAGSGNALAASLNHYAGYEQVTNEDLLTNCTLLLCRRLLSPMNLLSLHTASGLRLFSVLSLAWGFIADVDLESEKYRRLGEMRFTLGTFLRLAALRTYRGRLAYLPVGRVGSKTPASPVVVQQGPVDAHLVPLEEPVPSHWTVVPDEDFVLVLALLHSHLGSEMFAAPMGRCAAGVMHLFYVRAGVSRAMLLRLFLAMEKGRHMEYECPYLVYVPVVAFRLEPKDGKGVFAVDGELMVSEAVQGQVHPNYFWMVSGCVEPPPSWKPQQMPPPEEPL

- Inhibition of SPHK1 activity (recombinant SPHK1): effective at inhibiting
- Inhibition of SPHK2 activity (recombinant SPHK2; recombinant protein): effective at inhibiting
- Selectivity SPHK1 versus SPHK2 (recombinant SPHK2; recombinant proteins): slightly enhanced selectivity to SPHK2
Compound: Oc1ccc(Nc2nc(-c3ccc(Cl)cc3)cs2)cc1 [SKI-II, 2-(p-hydroxyanilino)-4-(p-chlorophenyl) thiazole]
- Effect on cellular S-1-P (UACC 903 cells [1]): did not effect
- Effect on cellular ceramide levels (UACC 903 cells [1]): did not effect
- Difference in tumor volume between vehicle control and treatment group [2]: no effect on tumor growth
- Body weight change [3]: No weight changes

Compound: O=C(N/N=C/c1c(O)ccc2ccccc12)c1cc(-c2ccc3ccccc3c2)n[nH]1 [SKI-I]
- IC50 (A375M melanoma cells): 1.3 ± 0.27 µM
- Reduction of cell viability (UACC 903 melanoma cells; UACC 903, 5 μM, 72 hours): 50%
- IC50 (UACC 903 melanoma cells; UACC 903, value of the text (Fig. 3A, 72 hours)): 5.72 ± 0.35 µM
- IC50 (1205 Lu melanoma cells): 4.89 ± 0.63 µM
- Fold more effective than SKI-II (average IC50 values) (melanoma cells; SKI-I compared to SKI-II): ~ 10 fold
- IC50 (melanoma cells; read-out: Average IC50 for melanoma cells, 24 h treatment): 20.6 µM
- Effect on cellular ceramide levels (UACC 903 cells [1]): induced
- Effect on cellular S-1-P (1205 Lu cells [4]): no significant change
- Effect on cellular ceramide levels (1205 Lu cells [4]): increased
- Difference in tumor volume between vehicle control and treatment group [2]: ~ 40%
- Difference in tumor volume between vehicle control and treatment group [5]: ~ 26%
- Fold decrease of the G0/G1 cell population (UACC 903 cells [6]; [10]): 2.4 fold
- Fold increase of the G2/M population (UACC 903 cells [6]; [10]): 2.5 fold
- G2/M cell population (UACC 903 cells [6]; UACC 903, 5 μM): below detectable levels
- Decrease in CYCLIN D1 expression ([7]; UACC 903, 1 μM): 86.1%
- Decrease in CYCLIN D1 expression ([7]; UACC 903, 2.5 μM): 97.1%
- CYCLIN D1 levels ([7]; UACC 903, 5 μM): almost undetectable
- Concentration of maximal caspase-3/7 activity (A375M cells): 2.5 µM
- Concentration of maximal caspase-3/7 activity (UACC 903 cells [8]): 5 µM
- Concentration of maximal caspase-3/7 activity (1205 Lu cells [9]): 5 µM
- Body weight change [3]: No weight changes
